Legend:
Assay type in all cases: functional
[1] = Growth inhibition of human NCI-460 cells after 48 hrs by sulforhodamine B assay; details: NCI-460, 48 h
In short: (§1)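 Sulforhodamine B colorimetric assay following the NCI standard protocol, with doxorubicin as positive control. Each compound was tested at four concentrations in 10-fold dilutions (0.25 to 250). GI50, the concentration giving 50% growth reduction versus untreated control cells, was derived from dose–response curves.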

[2] = tested on: UACC-62; assay: Growth inhibition of human UACC-62 cells after 48 hrs by sulforhodamine B assay; details: UACC-62, 48 h; in short: as §1
[3] = tested on: K562; assay: Growth inhibition of human K-562 cells after 48 hrs by sulforhodamine B assay; details: K562, 48 h; in short: as §1
[4] = tested on: OVCAR; assay: Growth inhibition of human OVCAR cells after 48 hrs by sulforhodamine B assay; in short: as §1
[5] = tested on: HT-29; assay: Growth inhibition of human HT-29 cells after 48 hrs by sulforhodamine B assay; details: HT-29, 48 h; in short: as §1
[6] = Growth inhibition of human PCO3 cells after 48 hrs by sulforhodamine B assay; details: PCO3, 48 h; in short: as §1
[7] = tested on: 786-0; assay: Growth inhibition of human 786-0 cells after 48 hrs by sulforhodamine B assay; details: 786-0, 48 h; for CC50: read-out: LC50 (the source's name); in short: as §1
[8] = tested on: MCF7; assay: Growth inhibition of human MCF7 cells after 48 hrs by sulforhodamine B assay; details: MCF7, 48 h; in short: as §1

Compound | GI50 [1] [µM] | TGI [1] [µM] | GI50 [2] [µM] | TGI [2] [µM] | GI50 [3] [µM] | LC50 (concentration causing 50% net cell kill) [3] [µM] | TGI [3] [µM] | GI50 [4] [µM] | TGI [4] [µM] | GI50 [5] [µM] | TGI [5] [µM] | GI50 [6] [µM] | LC50 (concentration killing 50% of cells) [6] [µM] | TGI [6] [µM] | GI50 [7] [µM] | TGI [7] [µM] | GI50 [8] [µM] | TGI [8] [µM] | further results
CSc1nnc(-c2cc3c([nH]c4ccccc43)c(-c3ccccc3)n2)o1 | 3.42 | 74.7 | 99.5 | > 100 | 0.43 | 74.7 | 10.4 | 0.01 | 0.1 | 16.2 | > 100 | 23.6 | > 100 | 86.6 | 32 | > 100 | 12.2 | 31.3 | LC50 (concentration for 50% net cell kill) [1]: > 100 µM; LC50 (concentration killing 50% of the cells, NCI protocol) [4]: 1.6 µM; LC50 (concentration killing 50% of cells) [8]: > 100 µM
COc1ccc(-c2nc(-c3nnc(SC)o3)cc3c2[nH]c2ccccc23)cc1 | 1.28 | 56.6 | 29.1 | > 100 | 0.18 | – | > 100 | 2.13 | > 100 | > 100 | > 100 | > 100 | – | > 100 | > 100 | > 100 | 31.2 | > 100 | LC50 (concentration for 50% net cell kill) [1]: > 100 µM
S=c1[nH]nc(-c2cc3c([nH]c4ccccc43)c(-c3ccccc3)n2)o1 | 20.6 | > 100 | > 100 | > 100 | 15.3 | > 100 | 54.4 | 31.8 | > 100 | 25.5 | > 100 | 25.5 | – | > 100 | 27.9 | > 100 | 25.5 | > 100 | –
CSc1nnc(-c2cc3c([nH]c4ccccc43)c(-c3ccc([N+](=O)[O-])cc3)n2)o1 | > 100 | – | > 100 | – | > 100 | – | – | > 100 | – | > 100 | – | > 100 | – | – | > 100 | – | > 100 | – | –
COc1cc(-c2nc(-c3nnc(SC)o3)cc3c2[nH]c2ccccc23)ccc1O | 4.82 | > 100 | 17.8 | 48.6 | 22.6 | – | > 100 | 16.4 | 59.8 | 7.31 | 39.4 | 7.53 | > 100 | 39.4 | 15.3 | 36.3 | 12.7 | 28.1 | LC50 (concentration killing 50% of cells, NCI protocol) [2]: > 100 µM; LC50 (concentration killing 50% of the cells present at the start) [5]: > 100 µM; CC50 [7]: > 100 µM; LC50 (concentration killing 50% of cells) [8]: 61.2 µM
S=c1[nH]nc(-c2cc3c([nH]c4ccccc43)c(-c3ccccc3)n2)[nH]1 | 6.36 | – | 6.36 | – | 3.2 | – | – | 64.9 | – | 35.5 | – | 4.11 | – | – | 7.56 | – | > 100 | – | –
Oc1ccc(-c2nc(-c3n[nH]c(=S)o3)cc3c2[nH]c2ccccc23)cc1 | > 100 | > 100 | > 100 | > 100 | 21.5 | > 100 | 87 | > 100 | > 100 | > 100 | > 100 | 81.1 | – | > 100 | 94.9 | > 100 | 88.7 | > 100 | –
O=[N+]([O-])c1cccc(-c2nc(-c3n[nH]c(=S)o3)cc3c2[nH]c2ccccc23)c1 | 73.4 | > 100 | 24.1 | > 100 | 11 | > 100 | 86.7 | 22.3 | > 100 | 27.9 | > 100 | 12.2 | > 100 | 35.7 | 32.4 | > 100 | 27.9 | > 100 | –
COc1cc(-c2nc(-c3n[nH]c(=S)o3)cc3c2[nH]c2ccccc23)ccc1O | 89.3 | > 100 | 17.3 | 47.9 | 31.7 | – | > 100 | 5.87 | > 100 | 17.3 | > 100 | 25.9 | > 100 | 97.3 | 22.4 | > 100 | 32.2 | > 100 | LC50 (concentration killing 50% of cells, NCI protocol) [2]: > 100 µM
CSc1nnc(-c2cc3c([nH]c4ccccc43)c(-c3ccc(N(C)C)cc3)n2)o1 | > 100 | – | > 100 | – | > 100 | – | – | > 100 | – | 87.4 | – | 92.6 | – | – | > 100 | – | > 100 | – | –
CSc1nnc(-c2cc3c([nH]c4ccccc43)c(-c3ccccc3Cl)n2)o1 | 1.64 | 4.2 | 15.2 | > 100 | 0.17 | > 100 | 68.4 | 0.01 | 0.1 | 8.02 | 99.6 | 1.03 | 73.5 | 3.8 | 48.6 | > 100 | 16.8 | 51.9 | LC50 (concentration for 50% net cell kill) [1]: > 100 µM; LC50 (concentration killing 50% of the cells, NCI protocol) [4]: 10.1 µM; LC50 (concentration killing 50% of the cells present at the start) [5]: > 100 µM; LC50 (concentration killing 50% of cells) [8]: > 100 µM
COc1ccc(-c2nc(-c3n[nH]c(=S)[nH]3)cc3c2[nH]c2ccccc23)cc1 | 0.1 | – | 66.8 | – | > 100 | – | – | > 100 | – | > 100 | – | > 100 | – | – | 7.48 | – | > 100 | – | –
CSc1nnc(-c2cc3c([nH]c4ccccc43)c(-c3ccc(O)cc3)n2)o1 | 17.8 | 73.4 | 19.1 | > 100 | 10.8 | – | 28.8 | 13.5 | 35 | 12.8 | 35 | 10.5 | 59.2 | 24.8 | 11.8 | 24.8 | 7.42 | 23.4 | LC50 (concentration for 50% net cell kill) [1]: > 100 µM; LC50 (concentration killing 50% of the cells, NCI protocol) [4]: 100 µM; LC50 (concentration killing 50% of the cells present at the start) [5]: > 100 µM; CC50 [7]: 51.9 µM; LC50 (concentration killing 50% of cells) [8]: 80.3 µM
S=c1[nH]nc(-c2cc3c([nH]c4ccccc43)c(-c3ccccc3Cl)n2)o1 | 20.8 | > 100 | 18.1 | 80.1 | 20.3 | > 100 | 74 | 45.9 | > 100 | 17.4 | > 100 | 21.4 | – | > 100 | 27.9 | > 100 | 26.9 | > 100 | LC50 (concentration killing 50% of cells, NCI protocol) [2]: > 100 µM
CN(C)c1ccc(-c2nc(-c3n[nH]c(=S)o3)cc3c2[nH]c2ccccc23)cc1 | 19.1 | – | 23.8 | – | 9.55 | – | – | 14.7 | – | 40.5 | – | 14.7 | – | – | 14.7 | – | 18.8 | – | –
O=[N+]([O-])c1ccc(-c2nc(-c3n[nH]c(=S)o3)cc3c2[nH]c2ccccc23)cc1 | > 100 | > 100 | 38 | > 100 | 46.7 | – | > 100 | > 100 | > 100 | 31.3 | > 100 | 26 | > 100 | 99.2 | 73.1 | > 100 | 27.6 | > 100 | –
CSc1nnc(-c2cc3c([nH]c4ccccc43)c(-c3cccc([N+](=O)[O-])c3)n2)o1 | 24.5 | 99.2 | 16.4 | 69.4 | 21.3 | > 100 | 81.5 | 21.3 | > 100 | 68.1 | > 100 | 44.2 | – | > 100 | > 100 | > 100 | 79.8 | > 100 | LC50 (concentration for 50% net cell kill) [1]: > 100 µM; LC50 (concentration killing 50% of cells, NCI protocol) [2]: > 100 µM
COc1ccc(-c2nc(-c3n[nH]c(=S)o3)cc3c2[nH]c2ccccc23)cc1 | 9.2 | > 100 | 16.8 | 47.2 | 26.4 | – | > 100 | > 100 | > 100 | 20.3 | 55.3 | 17.3 | > 100 | 41.1 | 31.6 | > 100 | 24.9 | 97 | LC50 (concentration killing 50% of cells, NCI protocol) [2]: > 100 µM; LC50 (concentration killing 50% of the cells present at the start) [5]: > 100 µM; LC50 (concentration killing 50% of cells) [8]: > 100 µM

— ChEMBL document CHEMBL1151684, “Synthesis and antitumoral activity of novel 3-(2-substituted-1,3,4-oxadiazol-5-yl) and 3-(5-substituted-1,2,4-triazol-3-yl) beta-carboline derivatives” (2008)
